# From ChEMBL document CHEMBL1629485, “Lead identification of conformationally restricted β-lactam type combretastatin analogues: synthesis, antiproliferative activity and tubulin targeting effects” (Eur J Med Chem, 2010)
# pIC50: −log10 of the molar value.
# Assays:
# MCF7 [1] = assay: Antiproliferative activity against human MCF7 cells expressing estrogen receptor after 72 hrs by MTT assay; type: functional, cell-based; conditions: MCF7, 72 h
# MDA-MB-231 [2] = assay: Cytotoxicity against estrogen receptor deficient human MDA-MB-231 cells assessed as LDH release at 10 uM; type: functional
# In short: (§1)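 After compound treatment, LDH was measured with a commercial LDH kit. Result is % cell lysis at 10 μM compound.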
# MCF7 [3] = assay: Cytotoxicity against human MCF7 cells expressing estrogen receptor assessed as LDH release at 10 uM; type: functional; in short: as §1
# MDA-MB-231 [4] = assay: Antiproliferative activity against estrogen receptor deficient human MDA-MB-231 cells after 72 hrs by MTT assay; type: functional, cell-based; conditions: MDA-MB-231, 72 h
# In short: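 MCF-7 grown in Eagle's MEM with 10% FBS, 2 mM L-glutamine, penicillin/streptomycin and 1% non-essential amino acids; MDA-MB-231 grown in DMEM with 10% FBS, 2 mM L-glutamine and penicillin/streptomycin. Seeded at 2.5 × 10⁴ cells/mL, 24 h at 37 °C. Ethanol-stock compound, 1 nM–100 μM, 72 h, ethanol 1% v/v vehicle. MTT at 1 mg/mL final, 2 h dark, 37 °C, DMSO solubilised. Viability vs untreated control. IC50 is mean of three experiments in triplicate.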
Compound,pIC50 (MCF7 [1]),pIC50 (MDA-MB-231 [4]),Activity (MDA-MB-231 [2]) [%],Activity (MCF7 [3]) [%]
COc1ccc(N2C(=O)CC2c2cc(OC)c(OC)c(OC)c2)cc1O (configuration not stated),6.60,6.57,6.6,2.3
COc1ccc(N2C(=O)C(C)C2c2cc(OC)c(OC)c(OC)c2)cc1O (configuration not stated),5.53,4.89,0,17
COc1cc(N2C(=O)CC2c2ccc(F)cc2)cc(OC)c1OC (configuration not stated),4.59,4.59,6.3,0
COc1ccc(C2CC(=O)N2c2cc(OC)c(OC)c(OC)c2)cc1 (configuration not stated),7.41,6.68,1.1,1.5
COc1ccc(C2C(C)C(=O)N2c2cc(OC)c(OC)c(OC)c2)cc1 (configuration not stated),7.33,6.90,4.5,5.7
COc1cc(N2C(=O)CC2c2cccs2)cc(OC)c1OC (configuration not stated),4.67,4.46,15,20
COc1ccc2cc(C3CC(=O)N3c3cc(OC)c(OC)c(OC)c3)ccc2c1 (configuration not stated),5.82,4.88,18,13.5
COc1ccc(C2CC(=S)N2c2cc(OC)c(OC)c(OC)c2)cc1 (configuration not stated),5.95,5.35,3,16
COc1ccc(C2C(C)C(=S)N2c2cc(OC)c(OC)c(OC)c2)cc1 (configuration not stated),6.05,5.03,5.1,3.2
COc1ccc(/C=C\c2cc(OC)c(OC)c(OC)c2)cc1O [COMBRETASTATIN A4],,,4.3,5.6

# More lines, main results first:
pIC50 (MCF7 [1]),pIC50 (MDA-MB-231 [4]),Compound,Activity (MDA-MB-231 [2]) [%],Activity (MCF7 [3]) [%]
8.00,7.33,COc1ccc(C2C(C)C(=O)N2c2cc(OC)c(OC)c(OC)c2)cc1O (configuration not stated),25,15
6.89,5.78,COc1ccc(C2N(c3cc(OC)c(OC)c(OC)c3)C(=O)C2(C)C)cc1O (configuration not stated),20,12
5.39,5.50,COc1ccc(N2C(=O)C(C)(C)C2c2cc(OC)c(OC)c(OC)c2)cc1O (configuration not stated),12.1,11.5
4.20,4.41,COc1cc(OC)c(C2CC(=O)N2c2cc(OC)c(OC)c(OC)c2)cc1OC (configuration not stated),0,2.2
6.58,5.94,COc1ccc(C2N(c3cc(OC)c(OC)c(OC)c3)C(=O)C2(C)C)cc1 (configuration not stated),16,12
3.77,4.03,COc1cc(C2CC(=O)N2c2cc(OC)c(OC)c(OC)c2)cc(OC)c1OC (configuration not stated),0,1.9
6.51,5.55,COc1cc(N2C(=O)CC2c2ccc(OC)c(OC)c2OC)cc(OC)c1OC (configuration not stated),9,8
5.79,6.01,COc1ccc(C2CC(=O)N2c2cc(OC)c(OC)c(OC)c2)cc1OC (configuration not stated),15,5
5.53,5.05,COc1ccc(C2C(C)C(=O)N2c2cc(OC)c(OC)c(OC)c2)cc1OC (configuration not stated),6.1,7.5
6.46,5.84,COc1ccc(C2N(c3cc(OC)c(OC)c(OC)c3)C(=O)C2(C)C)cc1OC (configuration not stated),12,14
6.46,5.88,COc1ccc(C2N(c3cc(OC)c(OC)c(OC)c3)C(=S)C2(C)C)cc1 (configuration not stated),8,5.5
